Source: PubChem BioAssay
TRPC4 block: inhibitors of mouse TRPC4 channel, primary screen, Fluo4 calcium, HEK293 TRPC4beta/mu-opioid cells. Short transient receptor potential channel 4 (Mus musculus), Q9QUQ5. B-score at 10 µM. 300,000 tested, 0.39% active. DAMGO-evoked Fluo4 calcium flux; stronger effect = lower value;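 active means B-score over 3 SD under the library average, no early fluorescence shift, positive overall ratio signal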
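Test system – stable TRPC4beta/mu-opioid receptor HEK293 cells · Probe or stimulus – DAMGO, a submaximal dose followed by a maximal one · Dosing – one concentration per compound · Signal – Fluo4 calcium fluorescence by kinetic imaging, 5 s 1 Hz baseline · Evaluation – per-well B score of integrated baseline-normalized Fluo4 ratio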
TRPC4 PAM: positive allosteric modulators of TRPC4, primary screen, cell-based, mouse TRPC4beta, HEK293 mu-opioid, Fluo-4 calcium; DAMGO EC20, Fluo-4 Ca2+ flux; stronger effect = higher value; B-score at 10 µM; 310,000 tested, 0.42% active;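 active means B-score of calcium response area above 5 SD of library B-scores, with initial fluorescence ratio within 5 SD of library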;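 further: B-score of integrated fluorescence ratio over time as area under calcium response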
TRPC4 agonist: activators of mouse TRPC4 channel, primary screen, Fluo4 calcium, HEK293 TRPC4beta/mu-opioid cells; Short transient receptor potential channel 4 (Mus musculus), Q9QUQ5; Fluo4 calcium fluorescence; stronger effect = higher value; B-score at 10 µM; 310,000 tested, 0.49% active;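 active means B-score above 5 SD of library B-scores, and initial fluorescence ratio not above library mean plus 5 SD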;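 further: positive B-score marks a calcium rise read as TRPC4 activation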
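Assay system: HEK293 cells stably co-expressing mouse TRPC4beta and mu-opioid receptor / Timing: Fluo4 dye loading 45 min at room temperature, 110 s recording / Signal: Fluo4 calcium-sensitive dye fluorescence, kinetic, 1 Hz baseline / Read-out: integrated baseline-normalised fluorescence ratio, converted to per-well B score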
TRPC6 activator: mouse TRPC6 channel activators, primary screen, cell-based, HEK293, membrane potential dye | AID 2550, 2010 | HEK293-TRPC6 membrane potential dye fluorescence; stronger effect = higher value | 310,000 tested, 0.13% active | B-score at 10 µM;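 active means B-score of the integrated fluorescence ratio above library mean plus 3 SD, and starting fluorescence ratio within library mean plus 5 SD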;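 further: higher score means more depolarization so channel activation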
TRPC6 inhibitor: mouse TRPC6 channel inhibitors, primary screen, cell-based, HEK293, membrane potential dye. Short transient receptor potential channel 6 (Mus musculus), Q61143. B-score at 10 µM. ACh-evoked depolarization; stronger effect = lower value. 310,000 tested, 1.1% active;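 active means B-score under library mean minus 3 SD, initial fluorescence not abnormally high, positive integrated signal ratio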;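 further: B-score derived from integrated fluorescence ratio over the kinetic read; more negative B-score means stronger inhibition of depolarization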
Active calls of the source: *; i = inactive; x = no result shown; ! = not confirmed by another sample. Sampled rows, rich in hits. Any-hit rate of the full collection: about 2.3%.

SMILES | TRPC4 block | TRPC4 PAM | TRPC4 agonist | TRPC6 activator | TRPC6 inhibitor
Cc1cc(NC(=O)Nc2cc(Cl)sc2Cl)no1 | i | i | i | i | i
CC1CCN(CCCNC(=O)c2cn(C)c3ccc(S(=O)(=O)N4CCCC4)cc3c2=O)CC1 | i | i | i | i | i
COc1c2c(cc3c1C(CC(O)Cc1ccccc1)N(C)CC3)OCO2 (stereo not drawn) | i | i | 96* | i | i
N#Cc1c2n(c(=S)n(-c3ccc(OC(F)F)cc3)c1=O)CCCCC2 | i | 13* | i | i | i
O=C(Nc1ccccc1)C1=C[C@H](c2ccc3c(c2)OCO3)C[C@H](OCc2ccc(CO)cc2)O1 | i | 10* | i | i | i
CCCCN(C)CCNC(=O)c1c[nH]c2ccc(S(=O)(=O)N(CC)CC)cc2c1=O | i | 20* | i | i | i
Cc1nn(C(=O)CNS(=O)(=O)c2ccccc2)c(C)c1Sc1ccc(Cl)cc1 | -7* | i | i | i | i
O=C(CCc1nnc2ccc(NCc3ccco3)nn12)Nc1ccc(F)cc1F | i | i | i | i | i
Cc1ccc(C2N(c3ccc(Cl)c(Cl)c3)C(=O)C3CCCN32)o1 (stereo not drawn) | i | 15* | 122* | i | i
CCOC(=O)C1(Cc2cccc(F)c2)CCN(Cc2c(C)nn(CC)c2C)CC1 | -6* | i | i | i | i
CN1C2C=C(N(CCc3c[nH]c4ccccc34)C(=O)c3ccc(Cl)cc3)CC1CC2 (stereo not drawn) | -6* | i | 88* | i | i
CC(Oc1ccc(C(=O)c2ccccc2)cc1)C(=O)Nc1ccc(S(N)(=O)=O)cc1 (stereo not drawn) | i | i | 58* | i | i
CCC(Cc1ccccc1)NC(=O)C1=C(C)C(=O)OC12CCC(C)CC2 (stereo not drawn) | i | i | i | i | i
O=C(Cn1nnc2ccccc2c1=O)NCC1CCC(C(=O)O)CC1 (stereo not drawn) | i | i | i | i | i
COc1ccccc1CCC(=O)Nc1cc(S(=O)(=O)N2CCCCC2)ccc1N1CCN(C)CC1 | i | i | 134* | i | i
Cc1nc(C(F)(F)F)ccc1C(=O)Nc1ccc2ccccc2n1 | i | i | i | i | i
N#CCCN1CCCc2cc(N=Nc3ccc(C(F)(F)F)cc3)ccc21 | i | i | i | i | i
Cc1cc(C)n(-c2cc(Cl)cc(Cl)c2)c(=O)c1C#N | i | i | i | i | i
O=C(N/N=C/c1cc([N+](=O)[O-])cc(Br)c1O)C12CC3CCC(CC(C3)C1)C2 | i | i | 136* | i | i
CN1CCN(Cc2nc3ccccc3n2C)CC1CCO (stereo not drawn) | i | 19* | i | i | i
C=CCn1cc(C(=O)OCC)c(=O)c2ccc(F)cc21 | i | i | i | i | i
Cc1sc2ncnc(NCC(c3ccco3)N(C)C)c2c1C (stereo not drawn) | i | i | 188* | i | i
c1ccc(-c2noc(CN3CCN(c4cnccn4)CC3)n2)cc1 | i | i | i | i | i
CC(C)Cc1csc(NC(=O)c2ccc(Cl)cc2)c1C(=O)O | i | i | 48* | i | i
COC(=O)[C@@]12CCCN1[C@H](c1ccc(-c3ccc(OC)cc3)cc1)[C@@H]1C(=O)N(C)C(=O)[C@@H]12 | i | 24* | i | i | i
CNC(=S)NNC(=O)c1cccn(Cc2ccc(Cl)cc2Cl)c1=O | i | i | i | i | i
CN(C)CCOc1ccc2ccccc2c1 | i | 16* | i | i | i
CN(C)C(CNC(=O)c1coc2ccccc2c1=O)c1ccccc1 (stereo not drawn) | i | 12* | i | i | i
